In the library only some 7.4% were active in any assay of this set; here they are far more common.
S1P3 ag = human S1P3 receptor agonists, primary screen, cell-based, primary and confirmation, NFAT-BLA reporter; Sphingosine 1-phosphate receptor 3 (Homo sapiens), Q99500; S1P3 NFAT-BLA reporter cells, agonism, FRET ratio; relative to 1 µM S1P, basal subtracted; activation, % at 4.5 µM; hit rate 0.1% among 60,000; AID 373, 2006;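 active means activation above the screen-wide mean plus 3 SD, cut at about 4.5% in these data, passing the limit was not always enough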
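Assay system: stable CHO line with human S1P3, Gα16, NFAT-BLA reporter; Detection: FRET β-lactamase substrate fluorescence, excitation 405 nm, 460/535 nm emission ratio, background-subtracted; Read-out: percent activation versus median 1 µM S1P response, basal-subtracted, per plate; Incubation: cells plated overnight, compound 4 h 37 °C, substrate 2 h RT.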
M1 ag = M1 muscarinic receptor agonists, primary screen, CHO-M1 cells, Fluo-4 calcium, agonist mode | Fluo-4 calcium fluorescence; stronger effect = higher value | B-score at 10 µM | hit rate 3% among 64,000;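 active means fluorescence rise, raw or as B-score row- and column-corrected plate score, outside the 99.7% band of its plate's samples, either direction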
JNK3 inh = JNK3 kinase activity inhibitors, primary screen, biochemical, human, purified enzyme | HTS | inhibition, % at 8 µM | hit rate 0.61% among 60,000 | AID 746, 2007; in the data active means inhibition above about 17%;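 further: 0% = DMSO and 100% = reference inhibitor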
M1 antag = antagonists of rat M1 muscarinic receptor; B-score at 10 µM; Muscarinic acetylcholine receptor M1 (Rattus norvegicus), P08482; CHO-M1 cells, Fluo-4 calcium, ACh EC80 antagonist mode; stronger effect = lower value; AID 628, 2007; hit rate 3.4% among 64,000;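 active means calcium fluorescence response, raw or row-and-column corrected B-score, differing from the plate sample mean either way at a set confidence level, mostly lower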
Jurkat viability = cytotoxicity toward Jurkat T cells, primary screen, cytotoxicity control, cell-based, Jurkat E6.1, 60K MLSMR library; Jurkat E6.1 viability, ATP luminescence, 48 h; inhibition, % at 4 µM; hit rate 1.2% among 56,000; AID 463, 2006;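 active means inhibition above the mean inhibition of all tested compounds plus 3 SD, cut at about 28% in these data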
S1P1 ag-PAM = S1P1 agonists and agonism potentiators, primary screen, cell-based, primary and confirmation screens, CRE-bla reporter | Sphingosine 1-phosphate receptor 1 (Homo sapiens), P21453 | S1P1 CRE-bla cells, forskolin, beta-lactamase FRET, potentiator mode; S1P1 agonist co-added at EC20, 2 nM; 100% = saturating reference agonist, 0% = basal | activation, % at 9.5 µM | hit rate 0.57% among 56,000 | AID 449, 2006;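 active means activation above a cutoff set at the mean activation of all tested compounds plus 3 SD, cut at about 54% in these data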;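 further: forskolin at 4 µM as EC80 and the EC20 agonist is SEW2871; 100% = SEW2871 at its EC100 plus forskolin at EC80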
Target sequence (P21453 whole entry, looked up): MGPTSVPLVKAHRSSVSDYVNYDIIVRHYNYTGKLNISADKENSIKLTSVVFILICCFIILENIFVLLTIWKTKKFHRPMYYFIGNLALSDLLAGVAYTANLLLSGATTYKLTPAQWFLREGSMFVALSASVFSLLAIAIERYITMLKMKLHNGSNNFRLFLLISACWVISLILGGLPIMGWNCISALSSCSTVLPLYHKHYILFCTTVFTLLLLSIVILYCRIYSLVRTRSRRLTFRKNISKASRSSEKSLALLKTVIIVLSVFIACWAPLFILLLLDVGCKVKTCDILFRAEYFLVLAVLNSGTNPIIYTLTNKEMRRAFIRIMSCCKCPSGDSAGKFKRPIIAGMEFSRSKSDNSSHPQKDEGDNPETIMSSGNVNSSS
M1 antag confirm = rat M1 muscarinic receptor antagonists, confirmation, CHO cells, Fluo-4 calcium, duplicate | calcium response (max-min fluorescence) at 10 µM | AID 677, 2007 | hit rate 43% among 1,700 | shares compounds with M1 antag | ACh EC80 antagonism; stronger effect = lower value;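 active means calcium response below the same-plate mean of wells given acetylcholine alone at its 80%-effect dose, minus 3 SD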;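 further: raw fluorescence intensity difference in arbitrary instrument units and not normalized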
mGluR4 antag = human mGluR4 response to M1 antagonist hits, M1 allosteric modulator project, cell-based, antagonist mode, secondary assay 1. shares compounds with M1 antag. CHO-mGluR4 calcium flux, Fluo-4 fluorescence, glutamate EC80; stronger effect = lower value. fluorescence response (max-min) at 10 µM. hit rate 0.9% among 1,700. AID 678, 2007;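 active means fluorescence response below the plate's average for near-maximal glutamate wells, less 3 SD of those wells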;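 further: raw unnormalized fluorescence span taken in the window right after glutamate addition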
Starred values were filed as active, the others as inactive; nt = no result shown.

SMILES	S1P3 ag	M1 ag	JNK3 inh	M1 antag	Jurkat viability	S1P1 ag-PAM	M1 antag confirm	mGluR4 antag
Cc1noc(C)c1S(=O)(=O)N1CCC(C(=O)N2CCN(C3CCCC3)CC2)CC1	nt	-0.91	nt	0.29	nt	nt	nt	nt
CC1(C)C(=O)C2(CCCCC2)C(=O)OC1c1ccc(O)cc1 (stereo not drawn)	-1	0.36	3	-0.23	-1	-13	nt	nt
O=C(NC1CCCCC1)c1ccc(S(=O)(=O)NCc2cccnc2)cc1	0	0.49	-4	-0.96	12	2	nt	nt
COC(=O)/C=c1/sc2nc3ccccc3n2c1=O	0	-0.78	2	-2.5*	-2	-21	593	251
CN1CCN(CP(=O)(N2CCOCC2)N2CCOCC2)CC1	-1	0.37	3	-0.42	1	11	nt	nt
C=CCOn1c(=O)c(=O)n(OCc2ccccc2)c2ccccc21	0	-0.28	1	-2.6*	1	5	632	256
CCCS(=O)(=O)c1nc(S(=O)(=O)c2ccc(C)cc2)c(N2CCCC2)s1	0	-1.5	-3	-0.46	2	6	nt	nt
COCCCNCCOc1cc(C(C)C)ccc1C	0	-0.14	-3	-2.3*	-1	nt	554	237
C=CCNC(=O)C(C#N)c1nc2ccccc2nc1N1CCCCCC1 (stereo not drawn)	0	1.6	6	-2.8*	nt	-22	603	274
CC(C)OC(=O)C(C#N)c1nc2ccccc2nc1N1CCCC1 (stereo not drawn)	-4	2.3	-6	-0.33	nt	-10	nt	nt
CCc1oc2ccccc2c1C(=O)CCN1CCCCC1	-2	0.19	-9	-7.1*	0	-12	196*	235
Cc1cccc(C2Nc3ccccc3C(=O)N2CCc2ccccc2)n1 (stereo not drawn)	0	-0.64	2	-11*	-1	nt	554	212
COc1ccc(OC)c(S(=O)(=O)NCCC2=CCCCC2)c1	0	1.2	1	-2.7*	2	4	441*	229
COc1ccc(CCC(=O)NCCc2cn3c(C)csc3n2)cc1	0	-0.3	7	0.07	1	-5	nt	nt
c1ccc2c(c1)Cc1cc(CN3CCOCC3)ccc1-2	-1	-2	-5	-0.86	-5	4	nt	nt
O=C(OCc1c(Cl)nc2sccn12)c1cc2c(s1)CCCC2	-1	-0.68	4	-1.5	-7	0	nt	nt
CCN(CC)CCCn1c(C)cc2c(c1=O)C(c1cccc(Cl)c1)C(C#N)=C(N)O2 (stereo not drawn)	-2	-0.55	2	-4.9*	nt	9	644	227
CCn1c(CNC(=O)c2cccc(C)c2)nc2ccccc21	0	-0.52	16	-0.0034	-7	-22	nt	nt
Cc1nccc2[nH]c(=O)c(C(=O)NC3CCN(Cc4ccccc4)CC3)cc12	-1	-0.042	-1	0.43	5	0	nt	nt
c1ccc(CN2CCC(N3CCN(Cc4ccc5c(c4)OCO5)CC3)CC2)cc1	-2	-0.5	4	-2.3*	8	8	330*	197
CCOC(=O)c1ccc(NC(=O)CSc2nccn2C)cc1	-1	-0.23	-2	-3.3*	1	-2	623	229
CCCCSc1nc(C)c(CC(=O)OC)c(=O)[nH]1	0	1.6	-1	0.21	-7	-3	nt	nt
